Measured values from the EternaBench riboswitch data.

Tested on: MS2 coat protein
Assay: apparent Kd, MS2 coat protein; higher = weaker binding; RNA-MaP array; FMN 200 µM where present
Outline: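 Stalled E. coli RNA polymerase transcribed each design on Illumina sequencing-chip clusters. The clusters were titrated with SNAP-549-labelled MS2 coat protein, starting at 0.7 or 1.5 nM and doubling up to 3 µM, first without ligand and then with constant ligand, in 100 mM Tris-HCl pH 7.5, 80 mM KCl, 4 mM MgCl2, BSA, DTT, yeast tRNA and Tween-20. Green signal was normalised to red-channel RNA signal and to the control-cluster median Fmax. The apparent Kd is the median of filtered binding-curve fits made for each cluster.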

[1] = designed as: ON switch for flavin mononucleotide, no ligand
[2] = ligand present: flavin mononucleotide, designed as: ON switch for flavin mononucleotide
[3] = designed as: OFF switch for flavin mononucleotide, no ligand
[4] = ligand present: flavin mononucleotide, designed as: OFF switch for flavin mononucleotide

| Sequence | apparent Kd [1] | apparent Kd [2] | apparent Kd [3] | apparent Kd [4] |
| --- | --- | --- | --- | --- |
| AUUAUUGACAUAGGAUAUUGUUACAUGAGGAUCACCCAUGUUAUUUGGGAACUAGGAAUAUUUUACAAGAAGGAUGUUGUUAAA | 91 nM | 79.3 nM |  |  |
| GCACGAGACUAAGGAUAUGGUGUACCUACAUGUAACAUGAGGAUCACCCAUGUGGUAAGUAUGAUUCAGAAGGUAGAGACGUGC | 33.2 nM | 20 nM |  |  |
| GUAACUCAUGUAGGAUAUGCAUGGCGAAGCUACGCAGAAGGACAUGAGGAUCACCCAUGUUCUAGCGUCUGAGUACAGAUGCAA |  |  | 60.2 nM | 436 nM |
| UGUGCGUAUGUGAGGAUAUGCUGGUCCUUGGCUCGGCAGAAGGCACAUGAGGAUCACCCAUGUGGUGUCGUACG |  |  | 75.5 nM | 199 nM |
| GGGUACAUCGGAGGAUAUCAUGUAAAUACAUGAGGAUCACCCAUGUCGAUGGAGACAUCGGAGCUUGAGAAGGCCGAUGUACCG | 36.2 nM | 6.49 nM |  |  |
| AUCUUGAGAGGAUAUACAUGAGGAUCACCCAUGUUGCUAACACCAUGCGCUCAUUUACGUAGAAGGCUCAUCCG |  |  | 21.1 nM | 40.4 nM |
| GCAUCCAUAGUGAGGAUAUACCUCUGGAUACAUAGGUAGAAGGCACAUGAGGAUCACCCAUGUUCUUAGGAUGC |  |  | 28.7 nM | 35.4 nM |
| AAUUUUUAACAGAAGGCGUUUAUAGUUAAGUUACGAGGAUAUGUAUUACAUGAGGAUCACCCAUGUUACUAGGGUAGUAUAUAA | 22.1 nM | 20.7 nM |  |  |
| ACAUGAGGAUCACCCAUGUGACCACAAUGGCUGAUAUAGAAACAGGAUAUUCGUGAAUAUCUAACGAAGAAGGGUUAUGACUGG |  |  | 77.8 nM | 85 nM |
| AGCAUGUUUGGGUAACCUGGCACAUGAGGAUCACCCAUGUGACAGGAUAUCGACGUAGAUGGCGACGAGAAGGGUCCGAUGGGU |  |  | 5.78 nM | 7.01 nM |
| AGUGUGUGGCAGGAUAUGCUGUUGAUUGGUGAAGCAGAAGGGUCUACAUGAGGAUCACCCAUGUAAGCGGUUGA |  |  | 53.1 nM | 225 nM |
| UUCAAGGGUUGAGGAUAUCCCGGUUGUGUCCUCAUCCGCCAAGGUACAUGAGGAUCACCCAUGUGGGAGAAGGCAAUACUAGAG |  |  | 130 nM | 182 nM |
| GCCCUAAGGCGGGCCGACCAUACAUGAGGAUCACCCAUGUCGAGAAGGUGCUCACGGGUGGGUGGCAAGGAUAUCGGGUCGGAU | 77.1 nM | 41.4 nM |  |  |
| UUAUUAAGUGUGAGGAUAUGCUGGUCCUUGGAUCAGCAGAAGGCACAUGAGGAUCACCCAUGUACAUUAUUUUA |  |  | 35 nM | 247 nM |
| UGUCGGAGCAGAGGAUAUUACAUGAGGAUCACCCAUGUAUGAACCAAUAGCUGGAAACCGCAAUGUAAGAAGGCUGCUCCGACA |  |  | 104 nM | 374 nM |
| GGAUCUAUGUAGAAGGCUGUCUUAAAAUAGGACAGAGGAUAUACAUGAGGAUCACCCAUGUACUCCUUUAAAAGGAUCCAAAUA |  |  | 5.77 nM | 11 nM |
| AUUAUUAAGGUAGGAUAUAGUAUAAUAAUUAAAUUAGAAGGAUCUCACAUGAGGAUCACCCAUGUAAGAGGAUCACCCAUGUAU |  |  | 10.3 nM | 10.4 nM |
| GGAUGACAAAGUCAUCCAAUUCGAACAUGAGGAUCACCCAUGUAGGAUAUGCUACUCAAAGAGUAGCAGAAGGACAUGUGCCUU |  |  | 31.7 nM | 173 nM |
| ACUCAGUCAGGAUAUCGUUAAUUUAAUUGUUUGUUUUAGUUCGAGAAGGGACAUGAGGAUCACCCAUGUACUCA |  |  | 25.3 nM | 51.2 nM |
| GUCAGCUCGAGAGGAUAUACAACACUGCUUCGGCAGUGUAUUAAGAUCACAUGAGGAUCACCCAUGUAGAAGGCACGAGCUGAU |  |  | 9.31 nM | 89.2 nM |
| AAUAAACAUGAGGAUCACCCAUGUGGUGGCCCAUGAGGAUAUCCGUACGCAAUGCGCACAGGAGAAGGCAUAGCCA | 33.9 nM | 90.8 nM |  |  |
| AAUCCACAUGAGGAUCACCCAUGUCAGGAUAUCGCGCGCGCGUUUUCGGUCUUUCGCGCGAGAAGGGACGGCUG |  |  | 17.7 nM | 23.5 nM |
| GUGUUUGAUGAGGAUAUCGAUGUGGGUACAUAGCGAGAAGGCAUUACAUGAGGAUCACCCAUGUAGUGUGGGUU |  |  | 25 nM | 56.7 nM |
| GCAUGUUAUGUCAGGAUAUACCUAUGGAUACAUAGGUAGAAGGGACAUGAGGAUCACCCAUGUCCUAACCAUGC |  |  | 11.8 nM | 15.1 nM |
| AGGUACAUGAGGAUCACCCAUGUAAGAGACCUCAUGCGAUGUAGAAGGAUUAUCCGAGAAGAGGAAUAGGAUAUACAUGAGAAA |  |  | 158 nM | 127 nM |
| CUGCCUACAUGAGGAUCACCCAUGUCUGGCGAAAGAGUUCAGUAGGAUAUGAGAUUGGGUAAUCAUCAGAAGGGCUGGCAAAAG | 37.5 nM | 14.2 nM |  |  |
| CGAGUCGGUUGCCCUGCAGUACAUGAGGAUCACCCAUGUCGGAGAAGGUGCACAAAGGAAUCGGGCAAGGAUAUCCGGCGUGAA |  |  | 8.21 nM | 7.98 nM |
